Measured values reported in ChEMBL document CHEMBL4402565, “α-Ketoamides as Broad-Spectrum Inhibitors of Coronavirus and Enterovirus Replication: Structure-Based Design, Synthesis, and Activity Assessment” (J Med Chem, 2020).
pEC50, pIC50: −log10 of the molar value.

Key:
Human coronavirus 229E = assay: Antiviral activity against Human coronavirus 229E infected in HuH7 cells expressing T7 RNA polymerase assessed as reduction in virus-induced cytopathic effect incubated for 48 hrs by Alamar blue based assay; assay type: functional, organism-based; conditions: Huh-7, 48 h
[1] = Cytotoxicity against human HeLa Rh cells assessed as reduction in cell viability incubated for 3 days by MTS assay; assay type: cell-based
[2] = test system: Middle East respiratory syndrome-related coronavirus; assay: Antiviral activity against Middle East respiratory syndrome coronavirus infected in HuH7 cells expressing T7 RNA polymerase assessed as reduction in virus-induced cytopathic effect incubated for 2 days by non-radioactive cell proliferation assay; assay type: functional, organism-based; conditions: Huh-7, 48 h
[3] = Inhibition of SARS coronavirus M protease using Dabcyl-KTSAVLQ-SGFRKM-E(Edans)-NH2 as substrate incubated for 10 mins by fluorospectrometry; set-up: species or system Severe acute respiratory syndrome-related coronavirus
How it was run: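 FRET cleavage assay with 0.5 µM recombinant SARS-CoV Mpro (authentic termini) in 20 mM Tris-HCl, 100 mM NaCl, 1 mM EDTA, 1 mM DTT, pH 7.3. Enzyme was preincubated with inhibitor (0–100 µM) for 10 min at 37 °C, then 20 µM final substrate was added. Fluorescence was read at ex 360/em 460 nm. Triplicate, mean ± SD; IC50 from curve fitting.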

rhinovirus A2 = assay: Antiviral activity against Human rhinovirus 2 infected in HeLa Rh cells assessed as reduction in virus-induced cytopathic effect incubated for 3 days by MTS assay; assay type: functional, organism-based; conditions: Rhinovirus A, 72 h
How it was run: (§1)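 CPE reduction assay. RD (EV-A71) or HeLa Rh (EV-D68, HRV) cells seeded 24 h earlier in medium with 2% FCS; HRV2/HRV14 medium contained 30 mM MgCl₂. Serial compound dilutions added with virus. At 3 days post infection, 5% MTS added for 1 h at 37 °C and OD498 read. EC50 taken as 50% protection versus controls by logarithmic interpolation; morphology also checked microscopically.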

[4] = Inhibition of human coronavirus NL63 M protease using Dabcyl-KTSAVLQ-SGFRKM-E(Edans)-NH2 as substrate incubated for 10 mins by fluorospectrometry
How it was run: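 0.5 μM final HCoV-NL63 Mpro preincubated 10 min at 37 °C with inhibitor (0–100 μM) in pH 7.3 Tris buffer (100 mM NaCl, 1 mM EDTA, 1 mM DTT). Cleavage of 20 μM Dabcyl-KTSAVLQ↓SGFRKM-E(Edans)-NH₂ followed by fluorescence at 460 nm with 360 nm excitation. IC50 from triplicate measurements, mean ± SD.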

SARS-CoV [5] = assay: Antiviral activity against SARS coronavirus infected in Vero E6 cells assessed as reduction in virus-induced cytopathic effect incubated for 2 days by non-radioactive cell proliferation assay; assay type: functional, organism-based; conditions: Severe acute respiratory syndrome-related coronavirus, Vero C1008, 48 h
[6] = Antiviral activity against […] infected in HuH7 cells expressing T7 RNA polymerase assessed as reduction in virus-induced cytopathic effect incubated for 2 days by non-radioactive cell proliferation assay; assay type: functional, organism-based; conditions: B3, Huh-7, 48 h
[7] = test system: Middle East respiratory syndrome-related coronavirus; assay: Antiviral activity against Middle East respiratory syndrome coronavirus infected in Vero cells assessed as reduction in virus-induced cytopathic effect incubated for 3 days by non-radioactive cell proliferation assay; assay type: functional, organism-based; conditions: 72 h
SARS-CoV [8] = assay: Antiviral activity against SARS coronavirus infected in HuH7 cells expressing T7 RNA polymerase assessed as reduction in viral RNA replication incubated for 24 hrs by luciferase reporter gene assay; assay type: functional, organism-based; conditions: Severe acute respiratory syndrome-related coronavirus, Huh-7, 24 h
How it was run: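 SARS-CoV replicon (DNA-launched, Renilla luciferase reporter) was transfected into Huh-T7 cells at 80–90% confluency. Compound at 0, 1.25, 2.5, 5, 10, 20 or 40 µM in growth medium was added after transfection. At 24 h, cells were lysed and luciferase activity measured. Runs were in triplicate or quadruplicate, reported as mean ± SD.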

enterovirus D68 = assay: Antiviral activity against Enterovirus D68 infected in HeLa Rh cells assessed as reduction in virus-induced cytopathic effect incubated for 3 days by MTS assay; assay type: functional, organism-based; conditions: Enterovirus D, 72 h; how it was run: as §1
[9] = Cytotoxicity against human RD cells assessed as reduction in cell viability incubated for 3 days by MTS assay; assay type: cell-based
[10] = Inhibition of Enterovirus A71 protease 3C using DabcylKEALFQ-GPPQF-E(Edans)-NH2 as substrate incubated for 10 mins by fluorospectrometry
How it was run: (§2)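 FRET cleavage assay in 20 mM Tris-HCl, 100 mM NaCl, 1 mM EDTA, 1 mM DTT, pH 7.3. Final enzyme 2 μM for CVB3 3Cpro or 3 μM for EV-A71 3Cpro, preincubated with inhibitor (0–100 μM) for 10 min at 37 °C. Reaction started with 20 μM final Dabcyl-KEALFQ↓GPPQF-E(Edans)-NH₂. Edans dequenching read at ex 360/em 460 nm. Triplicate, mean ± SD.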

[11] = Antiviral activity against […] infected in HuH7 cells expressing T7 RNA polymerase assessed as reduction in viral RNA replication incubated for 24 hrs by luciferase reporter gene assay; assay type: functional, organism-based; conditions: B3, Huh-7, 24 h
How it was run: (§3)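 Huh-T7 cells (DMEM, 2 mM glutamine, penicillin/streptomycin, 10% FCS growth or 2% maintenance, G-418 400 μg·mL⁻¹) transfected with enteroviral replicon. Compound added in growth medium at 40 μM for screening or 0, 1.25, 2.5, 5, 10, 20, 40 μM for EC50. After 24 h, cells lysed and luciferase activity read. Triplicate or quadruplicate, mean ± SD.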

[12] = Cytotoxicity against human HuH7 cells expressing T7 RNA polymerase assessed as reduction in cell viability incubated for 2 days by non-radioactive cell proliferation assay; assay type: cell-based, Huh-7
[13] = Inhibition of […] protease 3C using DabcylKEALFQ-GPPQF-E(Edans)-NH2 as substrate incubated for 10 mins by fluorospectrometry; set-up: species or system Coxsackievirus; how it was run: as §2
Enterovirus A71 [14] = assay: Antiviral activity against Enterovirus A71 infected in HuH7 cells expressing T7 RNA polymerase assessed as reduction in viral RNA replication incubated for 24 hrs by luciferase reporter gene assay; assay type: functional, organism-based; conditions: Enterovirus A, Huh-7, 24 h; how it was run: as §3
rhinovirus B14 = assay: Antiviral activity against Human rhinovirus 14 infected in HeLa Rh cells assessed as reduction in virus-induced cytopathic effect incubated for 3 days by MTS assay; assay type: functional, organism-based; conditions: Rhinovirus B, 72 h; how it was run: as §1
Enterovirus A71 [15] = assay: Antiviral activity against Enterovirus A71 infected in RD cells assessed as reduction in virus-induced cytopathic effect incubated for 3 days by MTS assay; assay type: functional, organism-based; conditions: Enterovirus A, 72 h; how it was run: as §1
[16] = Therapeutic index, ratio of CC50 for human HeLa Rh cells to EC50 for Human rhinovirus 2 infected in human HeLa Rh cells; assay type: toxicity, cell-based; conditions: read-out: Ratio CC50/EC50
[17] = Therapeutic index, ratio of CC50 for human HeLa Rh cells to EC50 for Human rhinovirus 14 infected in human HeLa Rh cells; assay type: toxicity, cell-based; conditions: read-out: Ratio CC50/EC50
[18] = Therapeutic index, ratio of CC50 for human HeLa Rh cells to EC50 for Enterovirus D68 infected in human HeLa Rh cells; assay type: toxicity, cell-based; conditions: read-out: Ratio CC50/EC50

Row | Structure (SMILES) | pEC50 (Human coronavirus 229E) | CC50 at 72 h [1] [µM] | pEC50 [2] | pIC50 [3] | pEC50 (rhinovirus A2) | pIC50 [4] | pEC50 (SARS-CoV [5]) | pEC50 [6] | pEC50 [7] | pEC50 (SARS-CoV [8]) | CC50 at 72 h [9] [µM] | pIC50 [10] | pEC50 [11] | CC50 at 48 h [12] [µM] | pIC50 [13] | pEC50 (Enterovirus A71 [14]) | pEC50 (rhinovirus B14) | pEC50 (Enterovirus A71 [15]) | further results
1 | CC(C)C[C@H](NC(=O)/C=C/c1ccccc1)C(=O)N[C@@H](C[C@@H]1CCNC1=O)C(=O)C(=O)NCc1ccccc1 | 6.22 | 103 | 8.34 | 6.48 | 5.05 | 5.97 | 4.85 | 4.62 | 5.04 | 5.14 | 115 | 4.86 | < 5.00 | > 188 | 5.42 | < 5.00 | 4.87 | 4.14 | pEC50 (enterovirus D68): 5.35
2 | O=C(/C=C/c1ccccc1)N[C@@H](CC1CCCCC1)C(=O)N[C@@H](C[C@@H]1CCNC1=O)C(=O)C(=O)NCc1ccccc1 | 5.74 | 10.9 | 9.40 | 6.15 | 6.19 | 4.91 | 5.68 | 5.56 | 5.30 | 5.85 | 17.3 | 5.77 | 5.63 | 43 | 6.02 | 5.16 | 6.15 | 5.43 | selectivity ratio [16]: > 15; selectivity ratio [17]: > 15; pEC50 (enterovirus D68): 6.32; selectivity ratio [18]: > 15
3 | C#CC[C@H](NC(=O)/C=C/c1ccccc1)C(=O)N[C@@H](C[C@@H]1CCNC1=O)C(=O)C(=O)NCc1ccccc1 |  |  |  | 4.97 |  | 4.76 |  |  |  | < 4.70 |  | 5.07 |  |  | 5.05 |  |  |  | 
4 | O=C(/C=C/c1ccccc1)N[C@H](C(=O)N[C@@H](C[C@@H]1CCNC1=O)C(=O)C(=O)NCc1ccccc1)C1CC1 |  |  |  | 5.20 |  | 4.94 |  |  |  |  |  | < 4.52 |  |  | 4.81 |  |  |  | 
5 | O=C(/C=C/c1ccccc1)N[C@@H](CC1CCCC1)C(=O)N[C@@H](C[C@@H]1CCNC1=O)C(=O)C(=O)NCc1ccccc1 | 5.60 | 33.2 | 8.15 | 5.90 | 6.29 | 5.27 | 5.31 | 5.09 | 4.95 | 5.44 | 30.8 | 5.33 | 5.29 | 47.5 | 5.71 | 5.05 | 6.38 | 5.38 | 
6 | O=C(/C=C/c1ccccc1)N[C@@H](CC1CC1)C(=O)N[C@@H](C[C@@H]1CCNC1=O)C(=O)C(=O)NCc1ccccc1 | 5.89 | 103 | 7.10 | 6.62 | 5.42 | 5.86 | 4.74 | 4.98 | 4.96 | 5.72 | 106 | 4.73 | 4.74 | > 189 | 5.37 | < 4.70 | 5.26 | 4.34 | 
7 | O=C(/C=C/c1ccccc1)N[C@@H](CC1CCC1)C(=O)N[C@@H](C[C@@H]1CCNC1=O)C(=O)C(=O)NCc1ccccc1 |  | 65 | 7.70 | 5.84 | 5.43 | 5.46 | 5.15 | 4.98 | 5.01 | 5.17 | 100 | 4.97 | 5.37 | 124 | 5.32 | 4.70 | 5.38 | 4.39 | selectivity ratio [16]: > 15; selectivity ratio [17]: > 15; selectivity ratio [18]: > 15
8 | CC(C)(C)OC(=O)N[C@@H](C[C@@H]1CCNC1=O)C(=O)C(=O)NCc1ccccc1 |  |  |  |  |  | < 4.30 |  |  |  | < 4.40 |  | < 4.30 | < 5.00 |  | < 4.30 | < 5.00 |  |  | 
9 | CCCC[C@H](NC(=O)/C=C/c1ccccc1)C(=O)N[C@@H](C[C@@H]1CCNC1=O)C(=O)C(=O)NCc1ccccc1 |  |  |  | 5.07 |  | < 4.30 |  |  |  |  |  | 5.49 |  |  | 5.28 | < 4.70 |  |  | 
10 | O=C(/C=C/c1ccccc1)N[C@@H](Cc1ccc(F)cc1)C(=O)N[C@@H](C[C@@H]1CCNC1=O)C(=O)C(=O)NCc1ccccc1 |  |  |  |  |  | < 4.30 |  |  |  |  |  | 5.63 |  |  | 5.06 | < 4.70 |  |  | 
